Data taken from PMC4330091 (Bioorganic & medicinal chemistry, 2014).
Where two headings read alike, the source gives them in different places. Marks after values point to notes of the source that are not given here. Blank lines part the entries; values can stand above or below the compound they belong to.

Tests used:
MCF-7 = test: ROS production; type: cell-based, human; settings: MCF-7, 72 h
[1] = tested on: MCF-10A non-tumorigenic human breast epithelial cell line; test: MTT anti-proliferative assay on MCF-10A; type: cell-based; settings: read-out: IC50, MCF-10A
[2] = tested on: MCF-7 breast cancer cell line; test: MTT anti-proliferative assay on MCF-7; type: cell-based, human; settings: read-out: IC50, MCF-7
[3] = Cyclic voltammetry in CH3CN; type: physicochemical; settings: 0.1 M [NBu4n]PF6, 100 mV/s, vs Ag/AgCl
Outline: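 Test compound dissolved at 2 × 10⁻³ M in deoxygenated CH3CN with 0.1 M [NBuⁿ₄]PF₆ as supporting electrolyte; cyclic voltammograms recorded on these solutions.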

MCF-7 cells [4] = test: Cytokinesis-block micronucleus assay; settings: for % Binucleated cells (Mitotic rate) / Micronucleus (MNi) (mean ± SD): 72 h treatment; for % Binucleated cells (Mitotic rate): MCF-7, mean (SD); for Micronucleus (MNi) (mean ± SD): micronucleated cells in 500 binucleated MCF-7 cells; for increase in micronucleus forming activity compared to control (untreated cells): MCF-7
[5] = tested on: HT-29 colon cancer cell line; test: MTT anti-proliferative assay on HT-29; type: cell-based, human; settings: read-out: IC50, HT-29
MCF-7 cells [6] = tested on: MCF-7 cells
[7] = tested on: MCF-10A non-tumorigenic human breast epithelial cell line; settings: cited from earlier work
[8] = tested on: MCF-7 breast cancer cell line; settings: cited from earlier work; for IC50: read-out: IC50, MCF-7, MTT assay, 72 h drug exposure
[9] = CH3CN, vs Ag/AgCl, cited from earlier work
[10] = tested on: HT-29 colon cancer cell line; settings: read-out: IC50, HT-29; MTT assay, 72 h drug exposure; cited from earlier work
MCF-7 cells [11] = settings: ref 35 (Yared et al.); cited from earlier work
[12] = MTT assay, 72 h drug exposure, SD in parenthesis
[13] = ref 14. J. Organometal. Chem 749 (2014) 204–214
[14] = ref 13. Dalton Trans. 40 (2011) 9557–9565

IC50 [2, 12]: 45.5 µM | E1/2 [3]: 910 mV | Epa [3]: 958 mV | Epc [3]: 862 mV | ΔE [3]: 96 mV | IC50 [5, 12]: 189 µM
SMILES: O=C(Oc1ccc(-n2cccc2)cc1)[c-]1cccc1.O=C(Oc1ccc(-n2cccc2)cc1)[c-]1cccc1.[Fe+2] [Fc-(CO2-Ph-4-Py)2, 1,1′-4-(1H-pyrrol-1-yl)phenyl ferrocenedicarboxylate]
ROS production (in words) (MCF-7): significant increase | IC50 [1, 12]: 298 µM | % Binucleated cells (Mitotic rate) (MCF-7 cells [4]; 0.1 μM): 18 (7) ^* % | % Binucleated cells (Mitotic rate) (MCF-7 cells [4]; 1 μM): 33 (13) ^* % | % Binucleated cells (Mitotic rate) (MCF-7 cells [4]; 10 μM): 25 (6) ^* % | Micronucleus (MNi) (mean ± SD) (MCF-7 cells [6]): 15 (1) ^** | increase in micronucleus forming activity compared to control (untreated cells) (MCF-7 cells [6]): up to 5 fold | increase in micronucleus-forming activity (MCF-7 cells [6]): up to 5 fold

SMILES: O=C(Oc1ccc(-n2cccc2)cc1)[c-]1cccc1.[Fe+2].c1cc[cH-]c1 [Fc-CO2-Ph-4-Py, 4-(1H-pyrrol-1-yl)phenyl ferrocenecarboxylate]
anti-proliferative activity (in words) ([7]; non-tumorigenic human breast epithelial cell line MCF-10A): high anti-proliferative activity | anti-proliferative activity (in words) ([8]; hormone-dependent breast cancer cell line MCF-7): high anti-proliferative activity

SMILES: COS(C)(=O)=O [MMS, methyl methane sulphonate]
% Binucleated cells (Mitotic rate) (MCF-7 cells [4]; 94.4 μM): 28 (3) ^* % | Micronucleus (MNi) (mean ± SD) (MCF-7 cells [4]; 94.4 μM): 62 (6) ^***

SMILES: O=C(O)[c-]1cccc1.O=C(O)[c-]1cccc1.[Fe+2] [1-1′ferrocenedicarboxilic acid]
IC50 [5, 12]: 410 µM

SMILES: O=C(Oc1ccc(Br)cc1)[c-]1cccc1.[Fe+2].c1cc[cH-]c1 [Fc-CO2-Ph-4-Br, 4-bromophenyl ferrocenecarboxylate]
IC50 ([7]; read-out: IC50, MCF-10A, MTT assay, 72 h drug exposure): 353 µM | E1/2 [9, 13]: 532 mV | Epa [9, 13]: 580 mV | Epc [9, 13]: 484 mV | ΔE [9, 13]: 96 mV | IC50 [8]: 9.2 µM | IC50 [10]: 24 µM

SMILES: F[B-](F)(F)F.[Fe+3].c1cc[cH-]c1.c1cc[cH-]c1 [Ferricenium tetrafluoroborate]
IC50 [8]: 150 µM | IC50 [10]: 180 µM

IC50 [2, 12]: 590 µM | IC50 [5, 12]: 253 µM
SMILES: O=C(O)Cc1ccc[cH-]1.[Fe+2].c1cc[cH-]c1 [Ferroceneacetic acid]
IC50 [1, 12]: 86 µM

E1/2 [3]: 454 mV | Epa [3]: 494 mV | Epc [3]: 414 mV | ΔE [3]: 80 mV
SMILES: [Fe+2].c1cc[cH-]c1.c1cc[cH-]c1 [Fc/Fc^+, ferrocene]

SMILES: C[C@]12CC[C@@H]3c4ccc(OC(=O)[c-]5cccc5)cc4CC[C@H]3[C@@H]1CC[C@@H]2O.[Fe+2].c1cc[cH-]c1 [Fc-CO2-estradiol, ferrocenoyl 17β-hydroxy-estra-1,3,5(10)-trien-3-olate]
E1/2 [9, 14]: 756 mV | Epa [9, 14]: 801 mV | Epc [9, 14]: 711 mV | ΔE [9, 14]: 90 mV | ROS production (in words) (MCF-7): significant increase | IC50 [8]: 9 µM | IC50 [1, 12]: 119 µM | IC50 [10]: 24.4 µM | % Binucleated cells (Mitotic rate) (MCF-7 cells [4]; 0.01 μM): 33 (2) ^* % | increase in micronucleus forming activity compared to control (untreated cells) (MCF-7 cells [4]; 0.01 μM): 3 fold | % Binucleated cells (Mitotic rate) (MCF-7 cells [4]; 0.1 μM): 39 (9) ^* % | Micronucleus (MNi) (mean ± SD) (MCF-7 cells [4]; 0.1 μM): 25 | increase in micronucleus forming activity compared to control (untreated cells) (MCF-7 cells [4]; 0.1 μM): 4 fold | % Binucleated cells (Mitotic rate) (MCF-7 cells [4]; 1 μM): 34 (9) ^* % | Micronucleus (MNi) (mean ± SD) (MCF-7 cells [4]; 1 μM): 29 | increase in micronucleus forming activity compared to control (untreated cells) (MCF-7 cells [4]; 1 μM): 4 fold | increase in micronucleus-forming activity (MCF-7 cells [4]; concentration near IC50, MCF-7): up to 4 fold

SMILES: C[C@]12CC[C@@H]3c4ccc(O)cc4CC[C@H]3[C@@H]1CC[C@@H]2O [β-estradiol]
increase in the micronucleus-forming activity (MCF-7 cells [11]): 3 fold

IC50 ([2]; Homo sapiens, MCF7, 72 h): 249 µM | IC50 ([5]; Homo sapiens, HT-29, 72 h): 211 µM
SMILES: Oc1ccc(-n2cccc2)cc1 [4-(1H-pyrrol-1yl)phenol]
IC50 ([1]; Homo sapiens, MCF-10A, 72 h): 553 µM
